Converted amounts (≈) assume the structure as drawn. Like-named read-outs stand apart in the source and are kept apart here.
Experiments:
Cytotoxicity assay = type: cell-based, Human; conditions: human, HepG2 cells
Summary of the method: (§1)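 HepG2 cells in DMEM with 10% FBS and penicillin-streptomycin, seeded at 6,000/well and attached overnight at 37 °C, 5% CO₂. Test compound in DMSO diluted into medium and added; 24 h incubation. CCK-8 added for 2–4 h, then absorbance read at 450 nm. CC50 (reported as EC50) from nonlinear logistic regression. SI is CC50 over 3D7 EC50.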

[1] = system: 3D7 strain of P. falciparum; experiment: Parasites growth inhibition assay; type: cell-based; conditions: Plasmodium falciparum
Summary of the method: (§2)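 P. falciparum grown in type O human red cells in RPMI 1640 with Albumax I, hypoxanthine, bicarbonate, 15 mmol/L HEPES and gentamycin, under 5% O₂/5% CO₂/90% N₂. Synchronised with alanine/HEPES or 5% sorbitol. Mid-ring parasites (0.5% parasitemia, 2% hematocrit) exposed to serially diluted test compound in triplicate for 72 h at 37 °C.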

[2] = molecular target: T1, wildtype yeast bc1 complex (Saccharomyces cerevisiae, UniProt P00163); conditions: at 1 μmol/L; cited from earlier work
[3] = molecular target: T2, PF12 bc1 complex (PF11 changes plus Y279S) (Saccharomyces cerevisiae, UniProt P00163, C133V/C134L/F296L/H141Y/I299L/L275F/M295V/R283K/V135P/Y136W/Y279S); conditions: cited from earlier work
[4] = Measurement of solubility; type: physicochemical; conditions: thermodynamic from solid
Summary of the method: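 Solid added to solvent to supersaturation and shaken 24 h at room temperature, then centrifuged and filtered. Aqueous supernatants were quantified by reversed-phase HPLC against a standard curve prepared in methanol. For organic solvents, the dissolved solid was weighed after removing solvent under reduced pressure.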

[5] = system: P. falciparum strain Fab9; experiment: Parasites growth inhibition assay, strain Fab9; type: cell-based; conditions: Plasmodium falciparum
Summary of the method: as §2

[6] = system: P. falciparum strain CP286; experiment: Parasites growth inhibition assay, strain CP286; type: cell-based; conditions: Plasmodium falciparum
Summary of the method: as §2

P. falciparum strain GB4 = experiment: Parasites growth inhibition assay, strain GB4; type: cell-based; conditions: Plasmodium falciparum
Summary of the method: as §2

[7] = system: P. falciparum strain PC26; experiment: Parasites growth inhibition assay, strain PC26; type: cell-based; conditions: Plasmodium falciparum
Summary of the method: as §2

HepG2 cells = experiment: Cytotoxicity assay; type: cell-based, Human; conditions: CC50 / EC50 on 3D7
Summary of the method: as §1

P. falciparum strain Dd2 = experiment: Parasites growth inhibition assay, strain Dd2; type: cell-based; conditions: Plasmodium falciparum
Summary of the method: as §2

P. falciparum strain C2A = experiment: Parasites growth inhibition assay, strain C2A; type: cell-based; conditions: Plasmodium falciparum
Summary of the method: as §2

P. falciparum strain 803 = experiment: Parasites growth inhibition assay, strain 803; type: cell-based; conditions: Plasmodium falciparum
Summary of the method: as §2

[8] = system: wildtype (WT) D10 parasites; experiment: Parasites growth inhibition assay, wildtype D10 strain; type: cell-based; conditions: Plasmodium falciparum
Summary of the method: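 Wildtype D10 or yDHOD-transgenic D10 parasites were challenged with test compound with or without 50 nmol/L proguanil. Growth inhibition used SYBR Green I: mid-ring cultures at 0.5% parasitemia and 2% hematocrit, in triplicate, for 72 h at 37 °C under 5% O₂/5% CO₂. Plates were freeze-thawed and lysed with SYBR Green I buffer, and fluorescence read at 485/538 nm. EC50 by nonlinear regression.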

[9] = system: various P. falciparum strains; experiment: Parasites growth inhibition on the panel of various P. falciparum strains; type: cell-based, Plasmodium falciparum; conditions: all strains of Table 2
Summary of the method: as §2

[10] = molecular target: PFQi4 bc1 complex with P. falciparum-like modifications in the Qi-site (Saccharomyces cerevisiae, UniProt P00163, A191L/F225L/I17L/I195F/I226L/L198I/L40F/M221F/Q22C/S20Y/S34F/V41F/Y16H); experiment: Decylubiquinol-cytochrome c reductase activity, yeast bc1 mutant PFQi4; type: biochemical
Summary of the method: (§3)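 Yeast cytochrome b mutants carry P. falciparum-like substitutions and are otherwise isogenic. Mitochondria from mid-log YPGal cultures were made via zymolyase protoplasts, osmotic shock and differential centrifugation; bc1 content came from dithionite-reduced spectra. Assay at room temperature: 20 µmol/L cytochrome c in 10 mmol/L potassium phosphate pH 7, 0.01% lauryl-maltoside, 1 mmol/L KCN. bc1 was 6 nmol/L (wildtype) or 20 nmol/L (mutants), started with 40 µmol/L decylubiquinol.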

Pfbc1 = molecular target: T3, Pfbc1 (Plasmodium falciparum, UniProt Q02768); experiment: Decylubiquinol-cytochrome c reductase activity of Pfbc1; type: biochemical, P. falciparum
T3 sequence (Q02768 1-376): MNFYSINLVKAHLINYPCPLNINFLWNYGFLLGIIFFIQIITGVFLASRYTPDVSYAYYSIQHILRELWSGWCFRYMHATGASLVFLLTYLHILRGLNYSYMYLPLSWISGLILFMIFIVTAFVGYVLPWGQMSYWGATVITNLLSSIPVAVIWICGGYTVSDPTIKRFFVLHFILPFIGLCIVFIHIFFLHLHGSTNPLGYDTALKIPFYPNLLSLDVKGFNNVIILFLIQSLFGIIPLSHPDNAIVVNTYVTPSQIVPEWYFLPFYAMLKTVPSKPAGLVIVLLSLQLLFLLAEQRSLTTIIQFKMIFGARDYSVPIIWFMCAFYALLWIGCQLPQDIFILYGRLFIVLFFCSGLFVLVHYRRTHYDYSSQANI

PfNDH2 = molecular target: T4, PfNDH2 (Plasmodium falciparum, UniProt Q8I302); experiment: Enzymatic activity assay of PfNDH2; type: biochemical, P. falciparum
T4 sequence (Q8I302 1-533): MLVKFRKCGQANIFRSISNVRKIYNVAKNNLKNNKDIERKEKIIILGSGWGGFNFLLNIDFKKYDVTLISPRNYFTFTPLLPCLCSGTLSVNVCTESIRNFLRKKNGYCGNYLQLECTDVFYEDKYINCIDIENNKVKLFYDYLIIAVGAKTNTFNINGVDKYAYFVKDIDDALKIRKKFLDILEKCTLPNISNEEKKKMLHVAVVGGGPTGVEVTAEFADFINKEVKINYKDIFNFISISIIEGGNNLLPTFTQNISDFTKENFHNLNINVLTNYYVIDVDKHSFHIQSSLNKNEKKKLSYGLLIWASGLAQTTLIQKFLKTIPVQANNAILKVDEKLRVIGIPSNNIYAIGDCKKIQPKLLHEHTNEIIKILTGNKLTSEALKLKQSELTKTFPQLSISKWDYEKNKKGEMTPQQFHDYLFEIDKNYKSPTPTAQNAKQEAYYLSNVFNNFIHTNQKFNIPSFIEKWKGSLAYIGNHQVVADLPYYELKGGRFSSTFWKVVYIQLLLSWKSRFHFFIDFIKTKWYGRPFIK
Summary of the method: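 Reaction started with enzyme; NADH decrease followed continuously at 340 nm (ε 6220 L/(mol·cm)); IC50 by nonlinear regression. Kinetics varied UQ₁ (5–100 µmol/L) or NADH (10–600 µmol/L) at several inhibitor concentrations; Lineweaver–Burk analysis.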

[11] = molecular target: PF11 bc1 complex with P. falciparum-like modifications in the Qo-site (Saccharomyces cerevisiae, UniProt P00163, C133V/C134L/F296L/H141Y/I299L/L275F/M295V/R283K/V135P/Y136W); experiment: Decylubiquinol-cytochrome c reductase activity, yeast bc1 mutant PF11; type: biochemical
Summary of the method: as §3

[12] = molecular target: T1, wildtype yeast bc1 complex; experiment: Decylubiquinol-cytochrome c reductase activity, wildtype yeast bc1; type: biochemical; conditions: at 10 μmol/L, data not shown
Summary of the method: as §3

[13] = system: Plasmodium yoelii-infected mouse models; experiment: In vivo efficacy study on P. yoelii-infected mice; conditions: once a day for 4 days
Summary of the method: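 Female BALB/c mice (25 g, 6–8 weeks), specific pathogen-free, five per group. Infected intraperitoneally with about 1×10⁶ P. yoelii-infected red cells on Day 0, then randomised. Test compound in aqueous 5% DMSO / 18% PEGylated castor oil given intraperitoneally once daily for 4 days from Day 1. Chloroquine and DMSO groups included. Parasitemia by Giemsa-stained smear microscopy; survival followed, with CO₂ euthanasia at distress. Mean ± SD, n = 5.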

[14] = molecular target: T2, PF12 bc1 complex (PF11 changes plus Y279S); experiment: Decylubiquinol-cytochrome c reductase activity, yeast bc1 mutant PF12; type: biochemical
[15] = 0.01 mol/L HCl, pH 2, simulated gastric fluid
[16] = dichloromethane, organic solvent or mixture
[17] = methanol, organic solvent or mixture

Structure (SMILES) | CC50 at 24 h (Cytotoxicity assay) [nM] | EC50 [1] [nM] | solubility at 24 h [4, 15] [mM] | solubility at 24 h [4, 16] [mM] | solubility at 24 h [4, 17] [mM] | solubility at 24 h ([4]; water) [mM] | EC50 [5] [nM] | EC50 [6] [nM] | EC50 (P. falciparum strain GB4) [nM] | EC50 [7] [nM] | SI (selectivity index) (HepG2 cells) | EC50 (P. falciparum strain Dd2) [nM] | EC50 (P. falciparum strain C2A) [nM] | EC50 (P. falciparum strain 803) [nM] | EC50 [8] [nM] | also measured
O=C1C(O)=C([C@H]2CC[C@H](c3ccc(Cl)cc3)CC2)C(=O)c2ccccc21 [Atovaquone, atovaquone, reference compound] | > 10000 | 0.45 | 0.0006 (≈ 0.22 µg/mL) | 29 (≈ 10600 µg/mL) | 29 (≈ 10600 µg/mL) | 0.0007 (≈ 0.257 µg/mL) | – | – | – | – | – | – | – | – | – | Inhibition of wildtype yeast bc1 complex [2]: fully inhibited; Increase of mid-point inhibitory concentration PF12 compared to PF11 [3]: > 100 fold
Cc1c(-c2ccc(Cc3ccc(OC(F)(F)F)cc3)c(CN(C)C)c2)[nH]c2cccc(F)c2c1=O [Compound 24] | > 10000 | 2.09 | 0.496 (≈ 240 µg/mL) | 19 (≈ 9210 µg/mL) | 110 (≈ 53300 µg/mL) | 0.04 (≈ 19.4 µg/mL) | 6.01 | 4.56 | 1.02 | 3.17 | >4785 | 2.05 | 1.44 | 9.3 | 3.23 | –
Cc1c(-c2ccc(Cc3ccc(OC(F)(F)F)cc3)c(CN3CCCC3)c2)[nH]c2cccc(F)c2c1=O [Compound 25] | > 10000 | 2.89 | 0.45 (≈ 230 µg/mL) | 30 (≈ 15300 µg/mL) | 37 (≈ 18900 µg/mL) | 0.0163 (≈ 8.32 µg/mL) | 5.33 | 4.81 | 1.41 | 3.3 | >3460 | 2.18 | 7.01 | 9.81 | 2.32 | –
CCCCCN(C)Cc1cc(-c2[nH]c3cccc(F)c3c(=O)c2C)ccc1Cc1ccc(OC(F)(F)F)cc1 [Compound 30] | > 10000 | 0.61 | 0.337 (≈ 182 µg/mL) | 370 (≈ 200000 µg/mL) | 34 (≈ 18400 µg/mL) | 0.0064 (≈ 3.46 µg/mL) | – | – | – | – | >16,393 | – | – | – | – | –
CCCCCCCN(C)Cc1cc(-c2[nH]c3cccc(F)c3c(=O)c2C)ccc1Cc1ccc(OC(F)(F)F)cc1 [Compound 31] | > 10000 | 0.3 | 0.0194 (≈ 11 µg/mL) | 420 (≈ 239000 µg/mL) | 32 (≈ 18200 µg/mL) | 0.002 (≈ 1.14 µg/mL) | – | – | – | – | >33,333 | – | – | – | – | –
CCCN(C)Cc1cc(-c2[nH]c3cccc(F)c3c(=O)c2C)ccc1Cc1ccc(OC(F)(F)F)cc1 [RYL-581] | > 10000 | 0.056 | 0.428 (≈ 219 µg/mL) | 64 (≈ 32800 µg/mL) | 37 (≈ 19000 µg/mL) | 0.0136 (≈ 6.97 µg/mL) | 0.27 | – | 0.23 | 0.31 | >178,571 | 0.44 | 0.29 | 0.96 | 0.7 | EC50 values on various strains, in words [9]: sub-nanomolar; IC50 [10]: ~10000 nM; Resistance of PFQi4 bc1 complex compared to wild type [10]: increased reactivity; IC50 (Pfbc1): 0.51 nM; Potency on PfNDH2 decreased as compared to RYL-552 (PfNDH2): 11 fold; IC50 (PfNDH2; IC50 PfNDH2, 200 μmol/L NADH, 100 μmol/L UQ1): 42.2 nM; Type of inhibition of PfNDH2 (Lineweaver–Burk) (PfNDH2; substrates Q (UQ1) and NADH varied): non-competitive; IC50 [11]: ~300 nM; Inhibition of wildtype yeast bc1 complex [12]: only slight inhibition; Day by which parasites were completely cleared ([13]; 3 mg/kg/d intraperitoneal): ≤ 22 days; Final survival rate ([13]; 3 mg/kg/d intraperitoneal, 5 mice): 80%; Day by which all mice were cured ([13]; 10 mg/kg/d intraperitoneal): ≤ 16 days; Survival rate ([13]; 10 mg/kg/d intraperitoneal, 5 mice): 100%; IC50 [14]: ~1000 nM; Increase of mid-point inhibitory concentration PF12 compared to PF11 [14]: three-fold

Reference: article PMC8463279 (Acta Pharmaceutica Sinica. B, 2021)
